From ChEMBL document CHEMBL1157407, “Inhibitors of bacterial multidrug efflux pumps from the resin glycosides of Ipomoea murucoides” (2008)
Converted amounts (≈) assume the structure as drawn.

Assays:
Assay type in all cases: functional
KB = experiment: Cytotoxicity against human KB cells after 72 hrs; settings: read-out: ED50 (the source's name)
How it was run: (§1)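 Cells grown in RPMI 1640 with 10% fetal bovine serum at 37 °C, 5% CO2, humidified. Log-phase cells treated in triplicate with test samples at 0.16–20 μg/mL for 72 h. Growth read by the NCI sulforhodamine method. ED50 is the dose inhibiting 50% of control growth, estimated from a semilog plot of concentration against percentage of viable cells.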

HEp-2 = experiment: Cytotoxicity against human Hep2 cells after 72 hrs; settings: HEp-2, 72 h, read-out: ED50 (the source's name); how it was run: as §1
Staphylococcus aureus [1] = experiment: Antimicrobial activity against epidemic methicillin-resistant Staphylococcus aureus 15 containing mecA gene
How it was run: (§2)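 Broth microdilution MIC per NCCLS guidelines, at least in duplicate, in cation-adjusted Mueller-Hinton broth (20 mg/L Ca2+, 10 mg/L Mg2+). Strains grown on nutrient agar first. Inoculum 5×10^5 cfu prepared in 0.9% saline against a McFarland standard. Compounds dissolved in DMSO, 2-fold serial dilutions, final 1–512 µg/mL (DMSO ≤3.125% v/v). MIC taken as lowest concentration with no visible growth.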

HeLa = experiment: Cytotoxicity against human HeLa cells after 72 hrs; settings: read-out: ED50 (the source's name); how it was run: as §1
Staphylococcus aureus [2] = experiment: Antimicrobial activity against Staphylococcus aureus ATCC 25923
How it was run: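 Broth microdilution MIC per NCCLS guidelines, at least in duplicate. Inoculum 5×10^5 cfu prepared in 0.9% saline against a McFarland standard. Cation-adjusted Mueller-Hinton broth with 20 mg/L Ca2+ and 10 mg/L Mg2+. Compounds dissolved in DMSO, then 2-fold serial dilutions, final 1–512 μg/mL; DMSO at most 3.125% v/v. MIC is the lowest concentration giving no visible growth.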

Staphylococcus aureus [3] = experiment: Antimicrobial activity against multidrug-resistant Staphylococcus aureus over expressing NorA MDR efflux pump; how it was run: as §2
Staphylococcus aureus [4] = experiment: Antimicrobial activity against methicillin-resistant Staphylococcus aureus XU212; how it was run: as §2

SMILES | EC50 (KB) | EC50 (HEp-2) | MIC (Staphylococcus aureus [1]) | EC50 (HeLa) | MIC (Staphylococcus aureus [2]) | MIC (Staphylococcus aureus [3]) | MIC (Staphylococcus aureus [4])
CCCCC[C@H]1CCCCCCCCCC(=O)O[C@H]2[C@H](O[C@H]3[C@H](O1)O[C@H](CO)[C@@H](O)[C@@H]3O)O[C@@H](C)[C@H](O[C@@H]1O[C@@H](C)[C@H](O[C@@H]3O[C@@H](C)[C@H](OC(=O)C(C)C)[C@@H](O)[C@H]3O)[C@@H](O[C@@H]3O[C@@H](C)[C@H](O)[C@@H](O)[C@H]3O)[C@H]1OC(=O)[C@@H](C)CC)[C@H]2O [MURUCOIDIN VII] | > 20 µg/mL | > 20 µg/mL | 256 µg/mL (≈ 222 µM) | > 20 µg/mL | > 512 µg/mL | 32 µg/mL (≈ 27.7 µM) | 512 µg/mL (≈ 443 µM)
CCCCCCCCCCCC(=O)O[C@H]1[C@H](O[C@@H]2[C@H]3OC(=O)CCCCCCCCC[C@H](CCCCC)O[C@@H]4O[C@H](CO)[C@@H](O)[C@H](O)[C@H]4O[C@H](O[C@H]2C)[C@@H]3O)O[C@@H](C)[C@H](O[C@@H]2O[C@@H](C)[C@H](OC(=O)[C@@H](C)CC)[C@@H](O)[C@H]2O)[C@H]1O[C@@H]1O[C@@H](C)[C@H](O)[C@@H](O)[C@H]1O [MURUCOIDIN VI] | > 20 µg/mL | > 20 µg/mL | 256 µg/mL (≈ 202 µM) | > 20 µg/mL | > 512 µg/mL | 32 µg/mL (≈ 25.2 µM) | 512 µg/mL (≈ 404 µM)
CCCCC[C@H]1CCCCCCCCCC(=O)O[C@H]2[C@@H](O)[C@H](O[C@H]3[C@H](O1)O[C@H](C)[C@H](O)[C@@H]3O)O[C@@H](C)[C@@H]2O[C@@H]1O[C@@H](C)[C@H](O[C@@H]2O[C@@H](C)[C@H](OC(=O)[C@@H](C)CC)[C@@H](O)[C@H]2O)[C@@H](O[C@@H]2O[C@@H](C)[C@H](O)[C@@H](O)[C@H]2O)[C@H]1OC(=O)[C@@H](C)CC [STOLONIFERIN I] | > 20 µg/mL | > 20 µg/mL | 512 µg/mL (≈ 444 µM) | > 20 µg/mL | > 512 µg/mL | 64 µg/mL (≈ 55.5 µM) | 256 µg/mL (≈ 222 µM)
CCCCC[C@H]1CCCCCCCCCC(=O)O[C@H]2[C@H](O[C@H]3[C@H](O1)O[C@H](C)[C@H](O)[C@@H]3O)O[C@@H](C)[C@H](O[C@@H]1O[C@@H](C)[C@H](O[C@@H]3O[C@@H](C)[C@H](OC(=O)[C@@H](C)CC)[C@@H](O)[C@H]3O)[C@@H](O[C@@H]3O[C@H](CO)[C@@H](O)[C@H](O)[C@H]3O)[C@H]1OC(=O)[C@@H](C)CC)[C@H]2O [MURUCOIDIN IV] | 15 µg/mL (≈ 12.8 µM) | 4 µg/mL (≈ 3.42 µM) | > 512 µg/mL | > 20 µg/mL | > 512 µg/mL | > 512 µg/mL | > 512 µg/mL
CCCCC[C@H]1CCCCCCCCCC(=O)O[C@H]2[C@H](O[C@H]3[C@H](O1)O[C@H](CO)[C@@H](O)[C@@H]3O)O[C@@H](C)[C@H](O[C@@H]1O[C@@H](C)[C@H](O[C@@H]3O[C@@H](C)[C@H](OC(=O)[C@@H](C)CC)[C@@H](O)[C@H]3O)[C@@H](O[C@@H]3O[C@@H](C)[C@H](O)[C@@H](O)[C@H]3O)[C@H]1OC(=O)[C@@H](C)CC)[C@H]2O [MURUCOIDIN VIII] | 17.9 µg/mL (≈ 15.3 µM) | 14.2 µg/mL (≈ 12.1 µM) | > 512 µg/mL | 16.4 µg/mL (≈ 14 µM) | > 512 µg/mL | > 512 µg/mL | > 512 µg/mL
CCCCCCCCCCCC(=O)O[C@H]1[C@H](O[C@@H]2[C@H]3OC(=O)CCCCCCCCC[C@H](CCCCC)O[C@@H]4O[C@H](C)[C@H](O)[C@H](O)[C@H]4O[C@H](O[C@H]2C)[C@@H]3O)O[C@@H](C)[C@H](O[C@@H]2O[C@@H](C)[C@H](OC(=O)[C@@H](C)CC)[C@@H](O)[C@H]2O)[C@H]1O[C@@H]1O[C@H](CO)[C@@H](O)[C@H](O)[C@H]1O [MURUCOIDIN XI] | 12.1 µg/mL (≈ 9.55 µM) | > 20 µg/mL | > 512 µg/mL | > 20 µg/mL | > 512 µg/mL | > 512 µg/mL | > 512 µg/mL
